Calls of active or inactive are those of the source. The calls are words filed in the database; no cut-off is given here.
Experiments:
[1] = molecular target: T1, Bromodomain-containing protein 4 (Homo sapiens, UniProt O60885); assay: Displacement of fluorescein-labeled MS574 from recombinant human BRD4 BrD2 after 1 hr by fluorescence anisotropy assay
Summary of the method: (§1)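 Competition fluorescence anisotropy with His-tag-removed recombinant bromodomain (Ni-IDA purified, thrombin cleaved) at 0.25–1 µM, chosen so that 50–80% of probe is bound. FITC-labeled probe at 80 nM (≤2Kd), unlabeled ligand titrated, in PBS pH 7.4, read after 1 h at 25 °C. IC50 from curve fit, converted to Ki with the Nikolovska-Coleska correction to Cheng-Prusoff (one-site competitive). The resolvable Ki is limited by the probe Kd.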

[2] = molecular target: T1, Bromodomain-containing protein 4; assay: Displacement of fluorescein-labeled MS574 from recombinant human BRD4 BrD1 after 1 hr by fluorescence anisotropy assay; conditions: for Ki: read-out: Ki; summary of the method: as §1

Row | Compound | inhibition [1] | inhibition [2] | Ki [1] | Ki [2]
1 | CC(=O)Nc1c(C)cc(/N=N/c2ccc(S(=O)(=O)Nc3ccccn3)cc2)cc1C | inactive | inactive | – | –
2 | Cc1cc(/N=N/c2ccc(S(=O)(=O)Nc3ccc(F)cc3)cc2)cc(C)c1O | – | – | 8.87 µM | 1.84 µM
3 | CC1(C)Cc2c(/N=N/c3ccc(S(=O)(=O)Nc4ccccn4)cc3)ccc(O)c2O1 | – | Active | – | –
4 | O=S(=O)(Nc1ccccn1)c1ccc(/N=N/c2ccc(O)c3c2CCCC3)cc1 | – | Active | – | –
5 | CC(C)c1cc(/N=N/c2ccc(S(=O)(=O)Nc3ccccn3)cc2)cc(C(C)C)c1O | inactive | inactive | – | –
6 | Cc1cc(/N=N/c2cccc(S(=O)(=O)Nc3ccccn3)c2)cc(C)c1O | – | – | 40.4 µM | 5.97 µM
7 | Cc1cc(/N=N/c2cc(S(=O)(=O)O)c(C)cc2C)c(N)cc1O [ISCHEMIN] | – | – | 19.7 µM | 10.8 µM
8 | Cc1nc(/N=N/c2ccc(S(=O)(=O)Nc3ccccn3)cc2)c(CO)c(C)c1O | – | inactive | – | –
9 | Cc1nc(/N=N/c2ccc(S(=O)(=O)Nc3ccccn3)cc2)c(C)c(C)c1O | – | – | 9.1 µM | 6.02 µM
10 | CC(C)(C)c1cc(/N=N/c2ccc(S(=O)(=O)Nc3ccccn3)cc2)cc(C(C)(C)C)c1O | inactive | inactive | – | –
11 | Cc1cc(/N=N/c2ccc(S(=O)(=O)Nc3ccc(Br)cn3)cc2)cc(C)c1O | – | – | 38.7 µM | 6.54 µM
12 | Cc1cc(/N=N/c2ccc(S(=O)(=O)NCc3ccc(C(F)(F)F)cc3)cc2)cc(C)c1O | – | – | > 100 µM | > 100 µM
13 | Cc1cc(/N=N/c2ccc(S(=O)(=O)Nc3ccc(C(N)=O)cc3)cc2)cc(C)c1O | – | – | 12.2 µM | 9.6 µM
14 | O=S(=O)(Nc1ccccn1)c1ccc(/N=N/c2ccc(O)c3c2NCCC3)cc1 | – | Active | – | –
15 | Cc1cc(/N=N/c2ccc(S(=O)(=O)Nc3ccccn3)cc2)nc(C)c1O | – | – | 24.6 µM | 2.31 µM
16 | Cc1nc(/N=N/c2ccc(S(=O)(=O)Nc3ccccn3)cc2)c(CO)c(C=O)c1O | – | inactive | – | –
17 | COc1c(C)cc(/N=N/c2ccc(S(=O)(=O)Nc3ccccn3)cc2)cc1C | inactive | inactive | – | –
18 | Cc1nc(/N=N/c2ccc(S(=O)(=O)Nc3ccccn3)cc2)c(CO)c(CN)c1O | – | inactive | – | –
19 | O=S(=O)(Nc1ccccn1)c1ccc(/N=N/c2ccc(O)c3ccccc23)cc1 | – | Active | – | –

More lines, now with the values ahead:

Row | inhibition [1] | inhibition [2] | Ki [1] | Ki [2] | Compound
20 | – | – | 8.2 µM | 6.43 µM | Cc1cc(/N=N/c2ccc(S(=O)(=O)Nc3ccccn3)cc2)ccc1O
21 | – | – | 6.83 µM | 9.45 µM | O=S(=O)(Nc1ccccn1)c1ccc(/N=N/c2ccc(O)c(C(F)(F)F)c2)cc1
22 | – | – | 5.84 µM | 0.73 µM | Cc1cc(/N=N/c2ccc(S(=O)(=O)Nc3ccc(Cl)cn3)cc2)cc(C)c1O
23 | – | – | 7.77 µM | 3.13 µM | COc1cc(/N=N/c2cc(C)c(O)c(C)c2)ccc1S(=O)(=O)Nc1ccccn1
24 | – | – | 7.14 µM | 10.7 µM | Cc1cc(/N=N/c2ccc(S(=O)(=O)Nc3ccc(C(F)(F)F)cc3)cc2)cc(C)c1O
25 | – | – | 2.23 µM | 0.5 µM | COc1ccc(NS(=O)(=O)c2ccc(/N=N/c3cc(C)c(O)c(C)c3)cc2)nc1
26 | – | – | 4.29 µM | 0.52 µM | O=S(=O)(Nc1ccccn1)c1ccc(/N=N/c2cc(Br)c(O)c(Br)c2)cc1
27 | – | – | 7.77 µM | 6.13 µM | Cc1cc(/N=N/c2ccc(S(=O)(=O)Nc3cccc(C(F)(F)F)c3)cc2)cc(C)c1O
28 | – | – | 7.12 µM | 7.89 µM | Cc1cc(/N=N/c2ccc(S(=O)(=O)N(C)c3ccccn3)cc2)cc(C)c1O
29 | – | – | 4.89 µM | 1.27 µM | O=S(=O)(Nc1ccccn1)c1ccc(/N=N/c2cc(Cl)c(O)c(Cl)c2)cc1
30 | – | – | 3.91 µM | 4.59 µM | O=S(=O)(Nc1ccccn1)c1ccc(/N=N/c2ccc(O)c(O)c2)cc1
31 | – | – | 6.37 µM | 4.92 µM | Cc1cc(C)c(S(=O)(=O)O)cc1/N=N/c1cc(C)c(O)c(C)c1
32 | – | – | 4.48 µM | 2.79 µM | Cc1cc(/N=N/c2ccc(S(=O)(=O)Nc3ccccn3)cc2)cc(Br)c1O
33 | – | – | 1.38 µM | 0.32 µM | Cc1cc(/N=N/c2ccc(S(=O)(=O)Nc3ccc(C(=O)O)cn3)cc2)cc(C)c1O
34 | – | – | 4.81 µM | 1.4 µM | Cc1cc(/N=N/c2ccc(S(=O)(=O)Nc3ccccn3)cc2)cc(Cl)c1O
35 | – | – | 4.69 µM | 4.67 µM | O=S(=O)(Nc1ccccn1)c1ccc(/N=N/c2ccc(O)c(Br)c2)cc1
36 | – | – | 5.39 µM | 1.28 µM | COc1cc(/N=N/c2ccc(S(=O)(=O)Nc3ccccn3)cc2)c(N)cc1O
37 | – | – | 3.27 µM | 2.39 µM | Cc1cc(/N=N/c2ccc(S(=O)(=O)Nc3ccccn3)cc2)cc(O)c1O
38 | – | – | 5.92 µM | 0.9 µM | Cc1cc(/N=N/c2ccc(S(=O)(=O)Nc3cc(Cl)ccn3)cc2)cc(C)c1O
39 | – | – | 3.44 µM | 1.3 µM | Cc1cc(/N=N/c2ccc(S(=O)(=O)Nc3ccc(F)cn3)cc2)cc(C)c1O
40 | – | – | 6.16 µM | 1.3 µM | O=S(=O)(Nc1ccccn1)c1ccc(/N=N/c2ccc(O)c(Cl)c2)cc1
41 | – | – | 6.59 µM | 6.48 µM | COc1ccc(NS(=O)(=O)c2ccc(/N=N/c3cc(C)c(O)c(C)c3)cc2)cc1

Source: ChEMBL document CHEMBL3085768, “Structure-guided design of potent diazobenzene inhibitors for the BET bromodomains” (J Med Chem, 2013)
